High-throughput results (PubChem)
NR2E3 ag-1 – activates human photoreceptor nuclear receptor NR2E3; GST-NR2E3/biotin-RetCOR TR-FRET, 1536-well; inhibition of corepressor binding, % at 4.78 µM; 320,000 compounds, 0.12% hits; Q9Y5X4;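 active means percent inhibition above the cutoff of mean plus 3 SD of all tested compounds, set per screening campaign, cut at about 20% in these data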;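 further: 0% = DMSO wells and 100% = biotin wells as full block of FRET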
Target sequence (Q9Y5X4 whole entry, looked up): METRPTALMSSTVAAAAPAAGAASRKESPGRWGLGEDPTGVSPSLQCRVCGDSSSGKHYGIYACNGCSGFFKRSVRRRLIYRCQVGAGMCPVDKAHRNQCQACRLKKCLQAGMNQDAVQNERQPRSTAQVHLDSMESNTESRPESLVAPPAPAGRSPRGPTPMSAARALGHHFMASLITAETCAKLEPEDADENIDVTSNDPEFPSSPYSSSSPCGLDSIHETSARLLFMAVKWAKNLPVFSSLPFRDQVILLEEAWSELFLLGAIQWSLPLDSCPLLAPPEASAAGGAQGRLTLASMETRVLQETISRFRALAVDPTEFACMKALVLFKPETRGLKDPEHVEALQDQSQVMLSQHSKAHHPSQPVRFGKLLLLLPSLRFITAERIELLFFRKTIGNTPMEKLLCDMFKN
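Material: NR2E3–RetCOR corepressor complex / Incubation: Compound–protein incubation for 5 h at 4 °C / Dosing: compound at 4.8 µM, single dose / Detection: time-resolved FRET / Benchmarks: high control biotin, low control 0.6% DMSO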
GASC-1 inh – blocks human GASC-1 demethylase activity. Q9H3R0. inhibition, % at 2.35 µM. 330,000 compounds, 0.069% hits. GST-JMJD2C(1-420) H3K9me3 demethylation, DELFIA europium;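 active means more than half of a compound's replicate wells show inhibition beyond 50%, single wells judged on their own value; inconclusive means some, but no more than half, of replicates pass 50% inhibition; inactive means no replicate passes 50% inhibition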;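 further: signal counts dimethyl H3K9 product captured on neutravidin plate; 0% = median of DMSO wells and 100% = 0.3 times that DMSO median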
KLK7 zymogen act – activates the human kallikrein-7 zymogen; P49862; purified proKLK7, EDANS-DABCYL substrate fluorescence; 100% is mature enzyme control, 0% vehicle; activation, % at 7 µM; 370,000 compounds, 0.9% hits;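 active means activation above the mean of all tested compounds plus 3 SD, computed per campaign excluding outliers beyond control limits, cut at about 13% in these data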
NR2E3 ag-2 – activates human NR2E3 receptor. Q9Y5X4. CHO-S Gal4-NCOR/VP16-NR2E3 two-hybrid, luciferase. inhibition of corepressor binding, % at 3.98 µM. 360,000 compounds, 0.35% hits. AID 602229;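 active means inhibition above the mean of all tested compounds plus 3 SD, cut at about 70% in these data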;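 further: 0% = DMSO with NR2E3 transfected cells and 100% = cells lacking NR2E3 construct; higher means lower luciferase signal from less NR2E3 corepressor binding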
ADAM10 inh – inhibits human ADAM10 | O14672 | recombinant ADAM10, EDANS/DABCYL FRET peptide cleavage, 3 h | inhibition, % at 7 µM | 370,000 compounds, 0.62% hits | AID 720582;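 active means inhibition above a per-campaign cutoff equal to the mean of compounds falling between control-based bounds plus 3 SD, cut at about 20% in these data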;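 further: 0% = DMSO wells while the 100% control is not disclosed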
ADAM17 inh – inhibits human ADAM17. P78536. recombinant ADAM17, EDANS/DABCYL FRET peptide cleavage. inhibition, % at 6.95 µM. 370,000 compounds, 0.83% hits. AID 720648;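 active means inhibition above the mean of compounds lying between control limits plus 3 SD, set per campaign, cut at about 8.5% in these data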;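 further: 0% = DMSO-only wells as the low control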
ADAM10 ctr – counter-screen for ADAM17 exosite inhibitors: inhibitors of human ADAM10. shares compounds with ADAM17 inh. recombinant ADAM10, EDANS/DABCYL FRET peptide cleavage, 3 h. inhibition, % at 6.95 µM. 2,900 compounds, 47% hits;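 active means mean inhibition over the triplicate runs exceeds the activity threshold set in the earlier primary screen, cut at about 20% in these data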;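 further: 0% = DMSO wells and 100% = marimastat wells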
ADAM17 confirm – confirmation of inhibitors of human ADAM17. AID 743257. inhibition, % at 6.95 µM. recombinant ADAM17, EDANS/DABCYL QFRET peptide cleavage. shares compounds with ADAM17 inh. 2,900 compounds, 65% hits;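 active means mean inhibition across replicates above the hit cutoff set in the primary screen, cut at about 8.5% in these data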;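 further: 0% = DMSO wells and 100% = marimastat wells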
Numbers without * were called inactive; ? = inconclusive; nt = no result shown. An excerpt weighted towards active compounds, which were near 2.5% of everything screened.

SMILES	NR2E3 ag-1	GASC-1 inh	KLK7 zymogen act	NR2E3 ag-2	ADAM10 inh	ADAM17 inh	ADAM10 ctr	ADAM17 confirm
O=C(O)CSc1cccc[n+]1[O-]	-2.2	13.5	0.6	-33.4	-6.0	-4.7	nt	nt
O=C(CN1CCCC1)Nc1ccc(F)cc1	6.5	9.0	0.4	-14.0	7.1	2.0	nt	nt
O=c1c2c(nc3c(-c4ccccc4)c[nH]n13)CCC2	1.0	nt	-4.3	-7.4	-74.1	-28.0	nt	nt
CC1(C(=O)NCc2cccc(C(F)(F)F)c2)CCN1Cc1cc2ccccc2o1 (stereo not drawn)	nt	nt	-0.1	6.7	4.3	2.9	nt	nt
Nc1nc2cc3c(cc2cc1C(=O)NCCc1c[nH]c2ccccc12)OCO3	nt	nt	-0.8	nt	-239.9	-76.2	nt	nt
O=C1NC(c2ccccc2)Nc2c1sc(=S)n2-c1ccccc1 (stereo not drawn)	-3.3	-17.2	0.3	-13.0	-3.1	-4.6	nt	nt
COc1ccc([C@H]2C[C@H](n3cc(COC(=O)c4ccccc4)nn3)[C@@H](O)CN2Cc2cccs2)cc1	nt	nt	0.3	-8.9	10.8	12.1*	31.6*	14.1*
Cc1cc(C)cc(NC(=O)C(=O)NCCc2c[nH]c3ccccc23)c1	-2.2	-0.7	0.4	11.8	26.7*	10.9*	20.7*	11.3*
CC(C)NC(=O)C1Cc2c(-c3ccccc3Oc3ccccc3)ccnc2O1 (stereo not drawn)	nt	nt	0.3	11.7	-19.5	-1.2	nt	nt
Cc1nn2cc(-c3ccc(Cl)cc3)nc2s1	-0.4	0.9	0.6	-125.5	5.0	-0.2	nt	nt
CC1=C(C(=O)N(C(C)C)C(C)C)CC(CC(=O)NCCCCc2ccccc2)C(=O)N1Cc1ccc(C(C)(C)C)cc1 (stereo not drawn)	nt	nt	0.0	19.3	6.1	1.9	nt	nt
CN(Cc1ccccc1)C(=O)c1ccc(NC(=O)Cc2ccc(NC(=O)C3CCCN(C(=O)CCc4ccccc4)C3)cc2)cc1 (stereo not drawn)	nt	nt	0.7	-18.1	11.0	9.4*	20.6*	11.3*
COc1cccc(Oc2ccc(S(=O)(=O)N3CCCC3)cc2[N+](=O)[O-])c1	2.0	1.9	-0.1	0.1	17.8	8.7*	13.1	3.0
COc1cccc(NC(=O)Nc2ccncc2)c1	0.6	1.0	0.1	-17.0	6.7	0.6	nt	nt
COC(=O)[C@]12C[C@H](CC(=O)NCc3ccc(C)o3)C(=O)N(Cc3ccccc3)C1=C[C@H](C1CCCC1)O[C@@H]2C	nt	nt	0.4	nt	8.7	12.3*	10.4	6.6
COc1ccc(S(=O)(=O)NN(C)c2ncc(C(F)(F)F)cc2Cl)cc1	-3.6	-23.7	-0.6	-13.2	-7.6	9.4*	7.5	6.1
C=CC[C@@H](CC(=O)N[C@H](CO)Cc1ccccc1)C(=O)N[C@H](COC(=O)[C@@H](CC=C)Cc1ccc(F)cc1)C(C)(C)C	nt	-4.9	-0.2	-11.0	16.1	8.7*	33.6*	19.2*
CCOc1ccc(NC(=O)CN2CCN(c3ccc(F)cc3)CC2)cc1S(=O)(=O)N1CCCC1	nt	nt	0.3	-9.7	-0.9	10.5*	2.4	4.5
CC1Sc2ccc(S(=O)(=O)N(C)Cc3ccccc3)cc2NC1=O (stereo not drawn)	2.0	4.9	0.1	-14.2	-7.5	-1.5	nt	nt
CC(C)Oc1ccc(C(=O)Nc2cccc(S(=O)(=O)N3CCCC3)c2)cc1	nt	-5.8	1.5	25.1	13.3	9.0*	6.4	2.3
CCCn1c(C)cc(C(=O)COC(=O)c2cc(S(=O)(=O)NCC(C)C)c(Cl)cc2Cl)c1C	-0.5	-5.1	1.3	-12.3	14.9	10.4*	20.1*	9.7*
COc1ccc(CC(=O)NC(=S)Nc2ccc(S(=O)(=O)NC(C)(C)C)cc2)cc1	0.9	-5.3	-0.2	-11.7	18.2	9.9*	31.6*	14.9*
OC(c1ccccc1)(c1ccccc1)C1CCN(CCCNc2ccc(C(F)(F)F)cc2)CC1	nt	nt	0.7	nt	16.6	9.4*	19.5	10.9*
